In general, pKd refers to the negative decadic logarithm of the Kd, by convention in mol/L.

Assay [1] in a line: (§1) Selectivity ratio of Kd for displacement of fluorescent tracer 5-(3-(4-((1S,5S,6S)-10-(3,5-dichlorophenylsulfonyl)-2-oxo-3-(pyridin-3-ylmethyl)-3,10-diazabicyclo[4.3.1]decan-5-yl)-1H-1,2,3-triazol-1-yl)propylcarbamoyl)-2-(6-(dimethylamino)-3-(dimethyliminio)-3H-xanthen-9-yl)benzoate from recombinant full length C-terminal FLAG-tagged FKBP12.6 (unknown origin) to Kd for displacement of fluorescent tracer 5-(3-(4-((1S,5S,6S)-10-(3,5-dichlorophenylsulfonyl)-2-oxo-3-(pyridin-3-ylmethyl)-3,10-diazabicyclo[4.3.1]decan-5-yl)-1H-1,2,3-triazol-1-yl)propylcarbamoyl)-2-(6-(dimethylamino)-3-(dimethyliminio)-3H-xanthen-9-yl)benzoate from recombinant full length C-terminal FLAG-tagged FKBP51 (unknown origin).

Assay [2] addresses Peptidyl-prolyl cis-trans isomerase FKBP1A (Homo sapiens, UniProt P62942). The assay is described as follows: Displacement of fluorescent tracer 5-(3-(4-((1S,5S,6S)-10-(3,5-dichlorophenylsulfonyl)-2-oxo-3-(pyridin-3-ylmethyl)-3,10-diazabicyclo[4.3.1]decan-5-yl)-1H-1,2,3-triazol-1-yl)propylcarbamoyl)-2-(6-(dimethylamino)-3-(dimethyliminio)-3H-xanthen-9-yl)benzoate from recombinant full length C-terminal FLAG-tagged FKBP12 (unknown origin) expressed in Escherichia coli BL21 ([…]) cells incubated for 30 mins by fluorescence polarisation competition binding assay. An outline of the steps:
(§2)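 Competitive FP in 150 mM NaCl, 20 mM HEPES pH 8.0, 0.002% Triton X-100. Ligand 1:1 serially diluted in DMSO and premixed with fluorescent tracer, tracer working solution 11.9 nM (FKBP12.6, 51FK1, 52FK1) or 5.95 nM (FKBP12) before final 10-fold dilution into protein. 30 min at room temperature, read at ex/em 535/590 nm. Weighted SD from at least two independent runs.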

A short description of assay [3]: as §1, with “FKBP52” for “FKBP12.6”.
Assay [4] concerns the target T1, Peptidyl-prolyl cis-trans isomerase FKBP5 (Homo sapiens, UniProt Q13451).
T1 sequence (Q13451 whole entry): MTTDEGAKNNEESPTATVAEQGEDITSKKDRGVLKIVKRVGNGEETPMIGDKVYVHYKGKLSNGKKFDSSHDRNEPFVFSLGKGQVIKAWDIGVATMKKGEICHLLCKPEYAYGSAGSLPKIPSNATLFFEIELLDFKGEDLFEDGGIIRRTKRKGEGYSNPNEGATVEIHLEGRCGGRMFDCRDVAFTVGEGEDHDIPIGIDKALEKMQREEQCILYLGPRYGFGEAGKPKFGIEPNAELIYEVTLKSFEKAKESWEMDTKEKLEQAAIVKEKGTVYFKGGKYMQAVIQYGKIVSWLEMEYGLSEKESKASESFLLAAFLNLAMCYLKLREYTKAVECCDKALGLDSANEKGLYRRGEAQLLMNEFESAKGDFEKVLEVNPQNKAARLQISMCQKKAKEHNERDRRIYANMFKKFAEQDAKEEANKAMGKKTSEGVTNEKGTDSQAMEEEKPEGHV
The assay can be described thus: Displacement of fluorescent tracer 5-(3-(4-((1S,5S,6S)-10-(3,5-dichlorophenylsulfonyl)-2-oxo-3-(pyridin-3-ylmethyl)-3,10-diazabicyclo[4.3.1]decan-5-yl)-1H-1,2,3-triazol-1-yl)propylcarbamoyl)-2-(6-(dimethylamino)-3-(dimethyliminio)-3H-xanthen-9-yl)benzoate from recombinant full length C-terminal FLAG-tagged FKBP51 (unknown origin) expressed in Escherichia coli BL21 (DE3) cells incubated for 30 mins by fluorescence polarisation competition binding assay.

For assay [5], the target named is T2, Peptidyl-prolyl cis-trans isomerase FKBP4 (Homo sapiens, UniProt Q02790).
T2 sequence (Q02790 whole entry): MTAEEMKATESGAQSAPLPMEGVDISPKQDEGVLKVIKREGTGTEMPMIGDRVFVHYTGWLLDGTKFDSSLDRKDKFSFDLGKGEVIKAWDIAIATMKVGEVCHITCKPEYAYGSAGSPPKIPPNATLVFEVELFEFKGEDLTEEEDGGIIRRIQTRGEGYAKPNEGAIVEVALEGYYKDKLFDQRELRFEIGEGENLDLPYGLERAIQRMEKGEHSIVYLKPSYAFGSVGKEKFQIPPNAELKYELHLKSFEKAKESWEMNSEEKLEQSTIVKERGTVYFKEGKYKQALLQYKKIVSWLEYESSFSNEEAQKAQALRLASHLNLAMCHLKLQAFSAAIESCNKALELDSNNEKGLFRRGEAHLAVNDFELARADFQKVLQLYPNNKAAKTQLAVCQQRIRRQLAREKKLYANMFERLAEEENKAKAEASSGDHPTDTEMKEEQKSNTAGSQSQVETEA
The assay can be described thus: Displacement of fluorescent tracer 5-(3-(4-((1S,5S,6S)-10-(3,5-dichlorophenylsulfonyl)-2-oxo-3-(pyridin-3-ylmethyl)-3,10-diazabicyclo[4.3.1]decan-5-yl)-1H-1,2,3-triazol-1-yl)propylcarbamoyl)-2-(6-(dimethylamino)-3-(dimethyliminio)-3H-xanthen-9-yl)benzoate from recombinant full length C-terminal FLAG-tagged FKBP52 (unknown origin) expressed in Escherichia coli BL21 (DE3) cells incubated for 30 mins by fluorescence polarisation competition binding assay. In outline:
as §2
In general terms: Fluorescence polarisation rises when a labelled molecule tumbles more slowly, as on binding a larger partner.

For assay [6], the target named is Peptidyl-prolyl cis-trans isomerase FKBP1B (Homo sapiens, UniProt P68106). The assay is described as follows: Displacement of fluorescent tracer 5-(3-(4-((1S,5S,6S)-10-(3,5-dichlorophenylsulfonyl)-2-oxo-3-(pyridin-3-ylmethyl)-3,10-diazabicyclo[4.3.1]decan-5-yl)-1H-1,2,3-triazol-1-yl)propylcarbamoyl)-2-(6-(dimethylamino)-3-(dimethyliminio)-3H-xanthen-9-yl)benzoate from recombinant full length C-terminal FLAG-tagged FKBP12.6 (unknown origin) expressed in Escherichia coli BL21 (DE3) cells incubated for 30 mins by fluorescence polarisation competition assay. In outline:
as §2

Assay [7] in a line: as §1, with “FJBP12” for “FKBP12.6 (unknown origin)”.

pKd: −log10 of the molar value.

Chain of Peptidyl-prolyl cis-trans isomerase FKBP1A (P62942 whole entry): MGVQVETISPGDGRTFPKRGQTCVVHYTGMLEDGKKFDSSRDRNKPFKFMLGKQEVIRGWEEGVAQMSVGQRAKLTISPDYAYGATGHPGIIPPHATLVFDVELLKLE
Chain of Peptidyl-prolyl cis-trans isomerase FKBP1B (P68106 whole entry): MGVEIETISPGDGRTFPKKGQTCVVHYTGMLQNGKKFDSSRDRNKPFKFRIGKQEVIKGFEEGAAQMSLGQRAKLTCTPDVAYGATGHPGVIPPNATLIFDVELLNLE

Take `COc1ccc(CC[C@H]2OC(=O)[C@@H]3CCCCN3C(=O)[C@@H](C3CCCCC3)c3cc(OC)c(OC)c(c3)OCCCCOc3cccc2c3)cc1OC`: the Selectivity ratio in assay [1] amounted to 2.1; in assay [3] it was 154; in assay [7], 3.8. The negative logarithm of the Kd (pKd) was 6.95 in assay [2], 7.54 in assay [4], 5.35 in assay [5] and 7.21 in assay [6].

Regarding `COc1ccc(CC[C@H]2OC(=O)[C@@H]3CCCCN3C(=O)[C@@H](C3CCCCC3)c3cc(OC)c(OC)c(c3)OCCCCCOc3cccc2c3)cc1OC`, the Selectivity ratio in assay [1] was 2.2; in assay [3], > 217; in assay [7] it was 2.7. Besides, the pKd in assay [2] is 6.90; in assay [4], 7.34; in assay [5], < 5.00; in assay [6], 7.00.

On to `COc1ccc(CC[C@H]2OC(=O)[C@@H]3CCCCN3C(=O)[C@@H](C3CCCCC3)c3cc(OC)c(c(OC)c3)OCCCOC/C=C/COc3cccc2c3)cc1OC`, for which the Selectivity ratio in assay [1] was 3.9; in assay [3], > 119; in assay [7], 7. The pKd in assay [2] is 6.23; in assay [4], 7.08; in assay [5], < 5.00; in assay [6], 6.47.

As for `COc1ccc(CC[C@H]2OC(=O)[C@@H]3CCCCN3C(=O)[C@@H](C3CCCCC3)c3cc(OC)c(c(OC)c3)OCCOc3cccc2c3)cc1OC`, the Selectivity ratio in assay [1] was 3.3; in assay [3] it was > 147; in assay [7], 7.8. The negative-log Kd (pKd) in assay [2] is 6.27; in assay [4] it was 7.17; in assay [5], < 5.00; in assay [6], 6.64.

For the molecule `COc1ccc(CC[C@H]2OC(=O)[C@@H]3CCCCN3C(=O)[C@@H](C3CCCCC3)c3cc(OC)c(OC)c(c3)OCCC(=O)COc3cccc2c3)cc1OC`, the Selectivity ratio in assay [1] was found to be 2.7; in assay [3], 294; in assay [7], 4.9. The negative-log Kd (pKd) in assay [2] was 7.23; in assay [4], 7.92; in assay [5], 5.45; in assay [6], 7.49.

For the molecule `COc1ccc(CC[C@H]2OC(=O)[C@@H]3CCCCN3C(=O)[C@@H](C3CCCCC3)c3cc(OC)c(OC)c(c3)OCCCC(=O)COc3cccc2c3)cc1OC`, the figures for the Selectivity ratio in assay [1], in assay [3] and in assay [7] were 1.5, 146 and 2.4, respectively. Further, the pKd in assay [2] was 7.18; in assay [4], 7.55; in assay [5], 5.39; in assay [6] it was 7.37.

As for `COc1ccc(CC[C@H]2OC(=O)[C@@H]3CCCCN3C(=O)[C@@H](C3CCCCC3)c3cc(OC)c(OC)c(c3)OCCC(=O)CCOc3cccc2c3)cc1OC`, the Selectivity ratio in assay [1] worked out at 2.5; in assay [3] it was 175; in assay [7], 4.8. Besides, the pKd was 7.42 in assay [2], 8.10 in assay [4], 5.85 in assay [5] and 7.70 in assay [6].

Regarding `COc1ccc(CC[C@H]2OC(=O)[C@@H]3CCCCN3C(=O)[C@@H](C3CCCCC3)c3cc(OC)c(OC)c(c3)OCCOC/C=C/COc3cccc2c3)cc1OC`, the Selectivity ratio in assay [1] was 1.7; in assay [3] it was > 161; in assay [7] it was 3.1. The pKd in assay [2] was 6.72; in assay [4] it was 7.21; in assay [5], < 5.00; in assay [6] it was 6.98.

In the case of `COc1ccc(CC[C@H]2OC(=O)[C@@H]3CCCCN3C(=O)[C@@H](C3CCCCC3)c3cc(OC)c(OC)c(c3)OCCCOC/C=C\COc3cccc2c3)cc1OC`, the Selectivity ratio in assay [1] is 2.3; in assay [3], > 69; in assay [7] it was 3.4. Further, the pKd in assay [2] is 6.31; in assay [4], 6.84; in assay [5] it was < 5.00; in assay [6], 6.45.

For `COc1ccc(CC[C@H]2OC(=O)[C@@H]3CCCCN3C(=O)[C@@H](C3CCCCC3)c3cc(OC)c(c(OC)c3)OCC/C=C/COc3cccc2c3)cc1OC`, the Selectivity ratio in assay [1] is 7.2; in assay [3], > 67; in assay [7], 6.8. Besides, the negative logarithm of the Kd (pKd) in assay [2] was 6.00; in assay [4], 6.83; in assay [5], < 5.00; in assay [6] it was 5.97.

Consider `COc1ccc(CC[C@H]2OC(=O)[C@@H]3CCCCN3C(=O)[C@@H](C3CCCCC3)c3cc(OC)c(OC)c(c3)OCC/C=C\COc3cccc2c3)cc1OC`, for which the values for the Selectivity ratio in assay [1], in assay [3] and in assay [7] were 1.6, > 141 and 2, respectively. For the same molecule, the negative logarithm of the Kd (pKd) in assay [2] is 6.86; in assay [4] it was 7.15; in assay [5] it was < 5.00; in assay [6], 6.94.

Regarding `COc1ccc(CC[C@H]2OC(=O)[C@@H]3CCCCN3C(=O)[C@@H](C3CCCCC3)c3cc(OC)c(OC)c(c3)OCCOc3cccc2c3)cc1OC`, the Selectivity ratio in assay [1] is 1.5; in assay [3], > 165; in assay [7] it was 4.5. In addition, the negative logarithm of the Kd (pKd) was 6.61 in assay [2], 7.26 in assay [4], 5.04 in assay [5] and 7.09 in assay [6].

On to `COc1ccc(CC[C@H]2OC(=O)[C@@H]3CCCCN3C(=O)[C@@H](C3CCCCC3)c3cc(OC)c(c(OC)c3)OCC/C=C\COc3cccc2c3)cc1OC`, for which the Selectivity ratio in assay [1] was 5.6; in assay [3], > 114; in assay [7] it was 6. Also, the pKd in assay [2] is 6.28; in assay [4], 7.06; in assay [5], < 5.00; in assay [6], 6.31.

For `COc1ccc(CC[C@H]2OC(=O)[C@@H]3CCCCN3C(=O)[C@@H](C3CCCCC3)c3cc(OC)c(c(OC)c3)OC/C=C/COc3cccc2c3)cc1OC`, the values for the Selectivity ratio in assay [1], in assay [3] and in assay [7] were 6.8, > 112 and 8.6, respectively. In addition, the pKd in assay [2] is 6.11; in assay [4], 7.05; in assay [5], < 5.00; in assay [6], 6.22.

The values are drawn from ChEMBL document CHEMBL4834405, “Structure-Based Design of High-Affinity Macrocyclic FKBP51 Inhibitors” (J Med Chem, 2021).
